Screens as filed in PubChem.
IMP-1 inh-1: inhibitors of Pseudomonas aeruginosa IMP-1 metallo-beta-lactamase; purified IMP-1, nitrocefin hydrolysis, epi-absorbance fluorescence; inhibition, % at 5.6 µM; actives 0.45% (n = 290,000);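 active = inhibition above the mean plus 3 SD of all compounds in the same screening run, cut at about 4.5% in these data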
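System – purified recombinant IMP-1 beta-lactamase · Input – IMP-1 dispensed at 0.2 nM · Timing – 15 min preincubation plus 25 min reaction at 25 °C · Signal – Epi-absorbance fluorescence, 480 nm excitation, 530 nm emission · Measure – percent IMP-1 inhibition derived from blank-referenced optical density · Controls – Enzyme-plus-DMSO low control, enzyme-free DMSO high control · Replication – singlicate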
PAFAH2 inh: inhibitors of human PAFAH2 | Q99487 | recombinant PAFAH2, FP-rhodamine activity probe, fluorescence polarization | inhibition, % at 3.39 µM | actives 0.99% (n = 340,000) | AID 492956;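 active = inhibition above the mean over all tested compounds plus 3 SD, cut at about 30% in these data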;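 note: inhibitors block probe labeling of enzyme so polarization drops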
pPAFAH FP inh: pPAFAH (human) enzyme inhibition. Q13093. recombinant pPAFAH, FP-rhodamine probe fluorescence polarization. inhibition, % at 3.39 µM. actives 1.5% (n = 330,000). AID 463082;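 active = inhibition above the mean inhibition across the screen plus 3 SD, cut at about 25% in these data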;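 note: inhibitors block binding of the rhodamine activity-based probe so polarization drops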
PAFAH1B2 FP inh: PAFAH1B2 (human) inhibition. P68402. recombinant PAFAH1B2, FP-rhodamine activity probe, fluorescence polarization. inhibition, % at 3.39 µM. actives 1.2% (n = 340,000). AID 492953;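 active = inhibition above the mean of all tested compounds plus 3 SD, cut at about 24% in these data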
Target sequence (P68402 whole entry, looked up): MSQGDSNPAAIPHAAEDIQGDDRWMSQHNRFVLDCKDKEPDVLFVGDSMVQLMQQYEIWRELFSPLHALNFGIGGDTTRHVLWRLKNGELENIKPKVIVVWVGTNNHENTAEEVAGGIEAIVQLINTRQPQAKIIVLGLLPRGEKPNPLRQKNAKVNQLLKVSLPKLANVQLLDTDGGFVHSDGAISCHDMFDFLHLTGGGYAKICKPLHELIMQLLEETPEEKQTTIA
PAFAH1B3 FP inh: inhibitors of human PAFAH1B3 | Q15102 | recombinant PAFAH1B3, FP-rhodamine probe, fluorescence polarization | inhibition, % at 3.39 µM | actives 0.28% (n = 340,000) | AID 492972;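 active = inhibition above the screen-wide average of all tested compounds plus 3 SD, cut at about 25% in these data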
Target sequence (Q15102 whole entry, looked up): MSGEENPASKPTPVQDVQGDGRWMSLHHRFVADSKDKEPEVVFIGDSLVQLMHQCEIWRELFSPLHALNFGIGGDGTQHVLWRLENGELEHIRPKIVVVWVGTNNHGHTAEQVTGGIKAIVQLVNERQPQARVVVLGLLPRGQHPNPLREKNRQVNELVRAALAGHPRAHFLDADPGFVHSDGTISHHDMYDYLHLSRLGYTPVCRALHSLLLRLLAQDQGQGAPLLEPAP
VIM-2 inh: blocks Pseudomonas aeruginosa VIM-2 metallo-beta-lactamase. purified VIM-2, nitrocefin hydrolysis, epi-absorbance fluorescence. inhibition, % at 5.6 µM. actives 0.89% (n = 290,000). AID 1527;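 active = inhibition above the mean of all tested compounds plus 3 SD, cutoff set per screening run, cut at about 7.5% in these data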;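 note: red hydrolysis product quenches plate fluorescence so inhibitors raise well fluorescence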
IMP-1 inh-2: IMP-1 inhibition, counter-screen for VIM-2 inhibitors | shares compounds with VIM-2 inh | purified IMP-1, nitrocefin hydrolysis, epi-absorbance fluorescence | inhibition, % at 5.6 µM | AID 1856 | 1,300 tested, under 10 active; call rule not given here
VIM-2 FRET inh: VIM-2 FRET inhibition, artifact counter-screen | shares compounds with VIM-2 inh | purified VIM-2, CCF2 FRET substrate hydrolysis | inhibition, % at 5.6 µM | actives 23% (n = 1,300);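 active = inhibition above the mean of all tested compounds plus 3 SD, cut at about 19% in these data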
TEM-1 counter: selectivity counter-screen for VIM-2 inhibitors: E. coli TEM-1 inhibitors; Purified TEM-1, nitrocefin hydrolysis, epi-absorbance fluorescence; shares compounds with VIM-2 inh; inhibition, % at 5.6 µM; actives 3% (n = 1,300); AID 1866;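 active = inhibition above that campaign's mean inhibition plus 3 SD, cut at about 0.46% in these data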
Target sequence (P62593 whole entry, looked up): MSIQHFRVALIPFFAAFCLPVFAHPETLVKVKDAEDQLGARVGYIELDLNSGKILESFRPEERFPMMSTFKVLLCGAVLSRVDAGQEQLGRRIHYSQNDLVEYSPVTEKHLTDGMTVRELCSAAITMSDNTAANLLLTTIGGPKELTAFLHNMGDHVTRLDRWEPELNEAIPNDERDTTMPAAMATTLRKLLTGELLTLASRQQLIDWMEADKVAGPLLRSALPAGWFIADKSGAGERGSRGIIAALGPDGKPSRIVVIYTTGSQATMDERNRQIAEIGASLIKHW
VIM-2 confirm 2: confirmation of P. aeruginosa VIM-2 metallo-beta-lactamase inhibitors; shares compounds with VIM-2 inh; purified VIM-2, nitrocefin hydrolysis, epi-absorbance; inhibition, % at 5.6 µM; actives 96% (n = 1,300); AID 2187;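 active = inhibition of the VIM-2 beta-lactamase enzyme above about 11% from the earlier first-round screen, limit read from the data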
Large screens that a line does not name were inactive (follow-up assays come after a bar, where shown). Most compounds without a hit are left out; they make up all but 3.6% or so of the library.

Cc1ccc2nc(Cl)c3cc(C(=O)NCCCN4CCCC4)sc3c2c1	VIM-2 inh 13 | IMP-1 inh-2 inactive | VIM-2 FRET inh inactive | TEM-1 counter inactive | VIM-2 confirm 2 27
Cc1ccc(C(=O)N/C(=C/c2ccc(-c3ccc([N+](=O)[O-])cc3)o2)C(=O)NCCCN(C)C)cc1	none (no result: IMP-1 inh-1, VIM-2 inh)
CCC(CO)Nc1ccc(-c2nn(C)c(=O)c3ccccc23)cc1[N+](=O)[O-] (configuration not stated)	VIM-2 inh 25 | IMP-1 inh-2 inactive | VIM-2 FRET inh inactive | TEM-1 counter inactive | VIM-2 confirm 2 45
CC(C)N=C(NC#N)SCC(=O)NC(C)(C)C	none
CC(=O)NC1=C(NC2CCS(=O)(=O)C2)C(=O)c2ccccc2C1=O (configuration not stated)	none
COc1ccc(-c2nn(C)c3sc(C(=O)NCCN(C)C)cc23)cc1OC	VIM-2 inh 17 | IMP-1 inh-2 inactive | VIM-2 FRET inh inactive | TEM-1 counter inactive | VIM-2 confirm 2 30
Nc1cccc(-c2c[nH]c3ncc(-c4cccnc4)cc23)c1	none (no result: IMP-1 inh-1, pPAFAH FP inh, VIM-2 inh)
COc1ccc(-n2c(C)cc(/C=C3\SC(=S)NC3=O)c2C)cc1	none
C=CCN1C=CC(=O)[C@@H](OC(=O)Nc2ccc(Br)cc2)[C@H]1c1ccccc1Br	none (no result: IMP-1 inh-1, pPAFAH FP inh, VIM-2 inh)
CCN(CC)CCCNC(=O)c1cc2c(=O)n(C)c3ccccc3c2n1C	VIM-2 inh 22 | IMP-1 inh-2 inactive | VIM-2 FRET inh inactive | TEM-1 counter inactive | VIM-2 confirm 2 30
COCCCNC(=O)c1cc2c(=O)n3cccc(C)c3nc2s1	VIM-2 inh 17.8 | IMP-1 inh-2 inactive | VIM-2 FRET inh inactive | TEM-1 counter inactive | VIM-2 confirm 2 23.2
c1ccc(-c2nc(-c3ccccn3)nc(-c3ccccn3)n2)nc1	VIM-2 inh 21 | IMP-1 inh-2 inactive | VIM-2 FRET inh inactive | TEM-1 counter inactive | VIM-2 confirm 2 45
Cc1cc(Nc2ccc(C)c(Br)c2)n2nc(C)nc2n1	VIM-2 inh 13.8 | IMP-1 inh-2 inactive | VIM-2 FRET inh inactive | TEM-1 counter inactive | VIM-2 confirm 2 27.6
CC(C)CCn1c(=O)c2sccc2n2c(CCCC(=O)N3CCC(N4CCCCC4)CC3)nnc12	VIM-2 inh 13 | IMP-1 inh-2 inactive | VIM-2 FRET inh inactive | TEM-1 counter inactive | VIM-2 confirm 2 17
CN1CCN(c2c([N+](=O)[O-])cnc3ccccc23)CC1	none (no result: IMP-1 inh-1, VIM-2 inh)
CCOC(=O)c1cnc(-n2nc(C)cc2C)nc1NCc1ccccc1	VIM-2 inh 36.0 | IMP-1 inh-2 inactive | VIM-2 FRET inh inactive | TEM-1 counter inactive | VIM-2 confirm 2 50.5
Cc1ccc(C(=O)c2coc3ccc(O)c(Cl)c23)cc1	none
CN1CCN(c2ccc(NC(=O)N3CCc4ccccc43)cc2)CC1	VIM-2 inh 28.0 | IMP-1 inh-2 inactive | VIM-2 FRET inh inactive | TEM-1 counter inactive | VIM-2 confirm 2 39.9
CCN1CCN(C(=O)Cn2nc(-c3ccc(Cl)cc3)ccc2=O)CC1	VIM-2 inh 23 | IMP-1 inh-2 inactive | VIM-2 FRET inh inactive | TEM-1 counter inactive | VIM-2 confirm 2 27
Cc1cc2oc(=O)cc(CN3CCCCC3)c2cc1C	none
Cc1cc(C)cc(OCC(=O)OC/C(O)=C(\C#N)c2nc3ccccc3[nH]2)c1	VIM-2 inh 13.9 | IMP-1 inh-2 inactive | VIM-2 FRET inh inactive | TEM-1 counter inactive | VIM-2 confirm 2 inactive
Cc1c(CCO)c(=O)n2c([nH]c3ccccc32)c1C#N	VIM-2 inh 20.5 | IMP-1 inh-2 inactive | VIM-2 FRET inh inactive | TEM-1 counter inactive | VIM-2 confirm 2 30.2
C=C(C)Cn1c(-c2cccs2)n[nH]c1=S	VIM-2 inh 48.4 | IMP-1 inh-2 inactive | VIM-2 FRET inh 70.9 | TEM-1 counter inactive | VIM-2 confirm 2 52.9
Cc1ccc(CNC(=O)Nc2ccc(F)cc2)n1C	none (no result: pPAFAH FP inh)
COc1cccc(CN(C)C(=O)/C=C/c2ccc(S(=O)(=O)N3CCCCCC3)cc2)c1	none
CCOc1ccc(C(=O)Nc2ccc(N3CCN(C)CC3)cc2)cc1[N+](=O)[O-]	VIM-2 inh 30 | IMP-1 inh-2 inactive | VIM-2 FRET inh inactive | TEM-1 counter inactive | VIM-2 confirm 2 58
CC1=CCC(C(=O)O)(C(=O)N/N=C/c2cccs2)C(c2ccc([N+](=O)[O-])cc2)C1 (configuration not stated)	VIM-2 inh 31 | IMP-1 inh-2 inactive | VIM-2 FRET inh inactive | TEM-1 counter inactive | VIM-2 confirm 2 inactive
COc1cc(NC(=O)C2=C(C)OCCS2)c(Cl)cc1C(=O)NCCN(C)C	VIM-2 inh 14.3 | IMP-1 inh-2 inactive | VIM-2 FRET inh inactive | TEM-1 counter inactive | VIM-2 confirm 2 26.5
Cc1ccccc1C1C2=C(Nc3[nH]n(-c4ccccc4)c(=O)c31)c1ccccc1C2=O (configuration not stated)	none (no result: PAFAH2 inh, PAFAH1B2 FP inh, PAFAH1B3 FP inh)
Cc1ccc(C2CC(c3cccs3)=NN2C(=O)CSc2nc(=O)n3cc(C)ccc3n2)cc1 (configuration not stated)	none (no result: IMP-1 inh-1, VIM-2 inh)
CN1CCN(S(=O)(=O)c2cccc(C(=O)N(c3ccccn3)C3CCCCC3)c2)CC1	none
CCCCN(CC)CCNC(=O)c1cc2c(C)nc3ccccc3c2o1	VIM-2 inh 14 | IMP-1 inh-2 inactive | VIM-2 FRET inh inactive | TEM-1 counter inactive | VIM-2 confirm 2 17
CCCCN(CC)CCNC(=O)c1cc2c(=O)n(C)c3ccccc3c2n1C	VIM-2 inh 21 | IMP-1 inh-2 inactive | VIM-2 FRET inh inactive | TEM-1 counter inactive | VIM-2 confirm 2 30
Cn1nnnc1NCc1ccccc1F	none
N#C/C(=C(/O)CCl)c1nc2ccccc2[nH]1	VIM-2 inh 49.7 | IMP-1 inh-2 inactive | VIM-2 FRET inh inactive | TEM-1 counter inactive | VIM-2 confirm 2 35.8
Cc1cc(=O)n2c3ccccc3n(CC(O)CN3CCN(Cc4ccccc4)CC3)c2c1C#N (configuration not stated)	VIM-2 inh 14 | IMP-1 inh-2 inactive | VIM-2 FRET inh inactive | TEM-1 counter inactive | VIM-2 confirm 2 33
CC1(C2CCC3(C)OC3C2)CO1 (configuration not stated)	none (no result: IMP-1 inh-1, pPAFAH FP inh, VIM-2 inh)
